Results: ChEMBL document CHEMBL4145616, “Phytochemical Study of Salvia leriifolia Roots: Rearranged Abietane Diterpenoids with Antiprotozoal Activity” (J Nat Prod, 2018)

How the values were obtained:
Plasmodium falciparum = assay: Antiplasmodial activity against drug-sensitive erythrocyte stage of Plasmodium falciparum NF54 assessed as reduction in [3H]-hypoxanthine incorporation pretreated for 48 hrs followed by [3H]-hypoxanthine addition measured after 24 hrs by liquid scintillation counting method; assay type: functional, organism-based
Procedure, shortened: (§1)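 IC50 values are the average of three independent assays.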

[1] = test system: Trypanosoma brucei rhodesiense; assay: Antitrypanosomal activity against Trypanosoma brucei rhodesiense STIB900 bloodstream forms after 70 hrs by Alamar blue assay; assay type: functional, organism-based; conditions: STIB900, 70 h; procedure, shortened: as §1
Trypanosoma cruzi = assay: Antiprotozoal activity against trypomastigote form of Trypanosoma cruzi Tulahuen C2C4 infected in rat L6 cells after 96 hrs by CPRG/Nonidet-based photometric method; assay type: functional, organism-based; conditions: Tulahuen C2C4, L6, 96 h
Leishmania donovani = assay: Antileishmanial activity against Leishmania donovani MHOM/ET/67/L82 axenic amastigotes after 70 hrs by alamar blue staining based fluorescence assay; assay type: functional, organism-based; conditions: MHOM/ET/67/L82, 70 h; procedure, shortened: as §1
L6 = assay: Cytotoxicity against rat L6 cells after 70 hrs by alamar blue assay; assay type: cell-based; conditions: L6, 70 h; procedure, shortened: as §1
[2] = Selectivity index, ratio of IC50 for rat L6 cells to IC50 for drug-sensitive erythrocyte stage of Plasmodium falciparum NF54; assay type: toxicity; conditions: read-out: Ratio IC50
[3] = Selectivity index, ratio of IC50 for rat L6 cells to IC50 for Trypanosoma brucei rhodesiense STIB900 bloodstream forms; assay type: toxicity; conditions: read-out: Ratio IC50
[4] = Selectivity index, ratio of IC50 for rat L6 cells to IC50 for trypomastigote form of Trypanosoma cruzi Tulahuen C2C4 infected in rat L6 cells; assay type: toxicity, cell-based; conditions: read-out: Ratio IC50
[5] = Selectivity index, ratio of IC50 for rat L6 cells to IC50 for Leishmania donovani MHOM/ET/67/L82 axenic amastigotes; assay type: toxicity; conditions: read-out: Ratio IC50

SMILES	IC50 (Plasmodium falciparum) [µM]	IC50 [1] [µM]	IC50 (Trypanosoma cruzi) [µM]	IC50 (Leishmania donovani) [µM]	IC50 (L6) [µM]	selectivity ratio [2]	selectivity ratio [3]	selectivity ratio [4]	selectivity ratio [5]
CC(C)[C@H]1C(=O)C2=C(C1=O)[C@@]1(C)CCCC(C)(C)[C@@H]1CC2=O	3.6	1	4.6	1	2.6	0.7	2.6	0.6	2.6
CC(C)c1cc(CC[C@@H]2C(=O)CCCC2(C)C)c(O)cc1O	0.4	19.7	27.6	–	33.6	84	1.7	1.2	–
CCCCCCCCCCCCCCCCOP(=O)([O-])OCC[N+](C)(C)C [MILTEFOSINE]	–	–	–	0.12	–	–	–	–	–
